High-throughput results deposited in PubChem by several laboratories.
CHT PAM – CHT positive allosteric modulators, primary screen, cell-based, membrane potential dye, choline EC20; High affinity choline transporter 1 (Homo sapiens), Q9GZV3; CHT-expressing cells; stronger effect = higher value; LV-AA mutant CHT in HEK293 cells; B-score at 10 µM; 310,000 compounds, 0.49% hits;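 active = initial fluorescence not abnormally high and integrated response B-score, plate-corrected, over 3 SD above library mean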
IMP-1 inh – IMP-1 metallo-beta-lactamase inhibitors, primary screen, biochemical, epi-absorbance readout, Pseudomonas aeruginosa enzyme; purified IMP-1, nitrocefin hydrolysis, epi-absorbance fluorescence; metallo-beta-lactamase IMP-1 (Pseudomonas aeruginosa); inhibition, % at 5.6 µM; 290,000 compounds, 0.45% hits;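 active = inhibition above the mean plus 3 SD of all compounds in the same screening run, cut at about 4.5% in these data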
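system = purified recombinant IMP-1 beta-lactamase | amount = 0.2 nM IMP-1, as dispensed | medium = HEPES buffer pH 7.1 with ZnSO4 and Brij 35 | times = 25 °C, 15 min preincubation, 25 min reaction | detection = plate fluorescence quenching by hydrolysis product, ex 480/em 530 nm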
ANO1 block – TMEM16A chloride channel inhibitors, primary screen, cell-based, HTS | HEK293 TMEM16A/YFP iodide influx fluorescence, ionomycin | normalized B-score (activity score, 25-100; higher = stronger inhibition) at 10 µM | 310,000 compounds, 1.2% hits;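 active = ratio plate-corrected score three or more library SD toward inhibition, starting fluorescence score within five deviations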;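 note: score derived from kinetic fluorescence span divided by baseline fluorescence per well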
Target sequence (Q8BHY3 whole entry, looked up): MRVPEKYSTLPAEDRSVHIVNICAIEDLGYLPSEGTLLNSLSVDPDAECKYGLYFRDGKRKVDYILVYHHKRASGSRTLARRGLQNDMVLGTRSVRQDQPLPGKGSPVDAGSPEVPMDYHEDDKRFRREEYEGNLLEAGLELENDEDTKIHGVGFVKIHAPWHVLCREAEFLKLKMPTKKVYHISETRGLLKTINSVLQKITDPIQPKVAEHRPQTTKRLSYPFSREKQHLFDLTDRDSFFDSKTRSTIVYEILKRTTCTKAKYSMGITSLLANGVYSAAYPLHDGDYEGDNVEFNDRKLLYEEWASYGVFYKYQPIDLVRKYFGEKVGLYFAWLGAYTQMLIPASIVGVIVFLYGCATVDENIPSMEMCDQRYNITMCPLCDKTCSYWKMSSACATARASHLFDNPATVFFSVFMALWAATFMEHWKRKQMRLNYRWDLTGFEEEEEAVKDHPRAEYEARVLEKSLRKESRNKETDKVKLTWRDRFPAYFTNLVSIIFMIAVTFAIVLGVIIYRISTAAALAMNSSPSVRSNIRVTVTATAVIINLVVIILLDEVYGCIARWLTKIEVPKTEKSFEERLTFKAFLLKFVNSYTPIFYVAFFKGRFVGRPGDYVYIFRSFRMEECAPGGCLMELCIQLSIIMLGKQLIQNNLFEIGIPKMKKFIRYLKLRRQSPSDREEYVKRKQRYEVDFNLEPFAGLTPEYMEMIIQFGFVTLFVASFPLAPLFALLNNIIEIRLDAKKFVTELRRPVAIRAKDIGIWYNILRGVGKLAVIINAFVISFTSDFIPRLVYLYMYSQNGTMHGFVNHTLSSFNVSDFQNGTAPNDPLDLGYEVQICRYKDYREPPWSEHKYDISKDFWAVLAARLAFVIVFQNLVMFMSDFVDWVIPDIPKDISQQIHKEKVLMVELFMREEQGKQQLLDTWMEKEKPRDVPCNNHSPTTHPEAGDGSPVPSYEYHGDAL
CHT inh – inhibitors of human choline transporter CHT | 310,000 compounds, 0.86% hits | High affinity choline transporter 1 (Homo sapiens), Q9GZV3 | B-score at 10 µM | CHT-expressing cells, membrane potential dye, choline response; stronger effect = lower value | AID 488975, 2010;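 active = B-score over 3 SD under the library average, and starting fluorescence ratio not unusually high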;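 note: choline stimulus applied at its EC90 after an EC20 pre-addition; B-score computed on integrated fluorescence ratio after choline addition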
VIM-2 inhibitor – VIM-2 metallo-beta-lactamase inhibitors, primary screen, biochemical, epi-absorbance readout, Pseudomonas aeruginosa enzyme; purified VIM-2, nitrocefin hydrolysis, epi-absorbance fluorescence; inhibition, % at 5.6 µM; 290,000 compounds, 0.89% hits;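 active = inhibition above the mean of all tested compounds plus 3 SD, cutoff set per screening run, cut at about 7.5% in these data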;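 note: red hydrolysis product quenches plate fluorescence so inhibitors raise well fluorescence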
ANO1 activ – TMEM16A chloride channel activators or potentiators, primary screen, cell-based, HTS; HEK293 TMEM16A/YFP-H148Q/I152L, iodide quench fluorescence; stronger effect = lower value; B-score at 10 µM; 340,000 compounds, 0.3% hits; AID 623877, 2012;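 active = fluorescence-ratio B-score plate-corrected deviation score at least 3 library SD below zero, with starting fluorescence score within 5 deviations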;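 note: channel opened by trigger with iodide after compound preincubation; score built on the fluorescence ratio of max minus min over baseline; more negative score means more quench and so TMEM16A activation or potentiation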
CHT block conf – CHT inhibitors, confirmation, cell-based, membrane potential dye, duplicate; CHT activity remaining % of control (stronger effect = lower value), % at 10 µM; CHT-expressing cells, choline membrane potential dye; LV-to-AA substituted CHT, HEK293 cells; AID 493221, 2011; 2,400 compounds, 70% hits; shares compounds with CHT inh;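 active = choline transporter activity left, mean of duplicates at 10 µM, below buffer-only control mean minus 3 SD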;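 note: depolarization triggered by choline at its EC90 following an EC20 pre-addition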
HEK293 MPD ctr – membrane potential effects in parental HEK293, counter-screen for CHT inhibitor project, cell-based, membrane potential dye; shares compounds with CHT inh; choline response; active = decrease or increase beyond buffer ±3SD; AID 493222, 2011; 2,400 compounds, 4% hits; membrane potential ratio readout (active if shifted either direction beyond buffer ±3SD; no single direction) at 10 µM;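 note: parental cells lack the transporter so any hit is non-specific; ratio is peak minus trough fluorescence over baseline after EC90 choline challenge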
A number is an active result; . = inactive; / = no result given. In the library only some 3.4% were active in any assay of this set; here they are far more common.

SMILES	CHT PAM	IMP-1 inh	ANO1 block	CHT inh	VIM-2 inhibitor	ANO1 activ	CHT block conf	HEK293 MPD ctr
CN1CCCN(C(=O)c2cc(-c3ccc(Cl)c(Cl)c3Cl)nc3ccccc23)CC1	.	.	.	-8	.	.	.	.
CC(C)C(NC(=O)c1ccccc1Cl)C(=O)OCc1nc2scc(-c3ccccc3Cl)c2c(=O)[nH]1 (configuration not stated)	.	.	.	-5.1	.	.	.	.
Cn1c(=O)c2c(nc(CN3CCOCC3)n2CCCc2ccccc2)n(C)c1=O	.	.	.	.	.	.	/	/
Cc1nc2cc(C(=O)N3c4ccccc4CC3C)ccc2s1 (configuration not stated)	.	.	.	-5.3	.	.	56%	.
O=C(CCc1ccccc1)NNC(=O)c1ccc(Cl)cc1	.	.	.	.	.	.	/	/
CCC(Sc1nnc(-c2ccc(C)c(Cl)c2)n1CC)C(=O)Nc1nccs1 (configuration not stated)	.	.	.	-5.9	.	.	50%	.
COC(=O)CN1C(=O)COc2ccc(S(=O)(=O)NCc3ccc(Cl)cc3)cc21	.	.	.	-6.1	.	.	.	.
CC(C)c1ccc(CNCc2ccccc2)cc1	.	.	.	-5.1	.	.	42%	-15
Cc1nn2c(NCCN3CCOCC3)c3c(nc2c1-c1ccccc1)CCCC3	.	.	.	.	.	.	/	/
O=C1/C(=C\c2ccccn2)SC(=S)N1c1ccc(S(=O)(=O)Nc2nccs2)cc1	.	.	.	-7	.	.	.	.
Cc1ccc2nc(-c3cccnc3)c(NC3CCCCC3)n2c1	.	.	.	.	.	.	/	/
Cc1nn(-c2ccccc2)c(N2CCCC2)c1/C=N/Nc1ccc(S(N)(=O)=O)cc1[N+](=O)[O-]	.	.	.	-4.97	.	.	.	.
CC(O)CNc1cc(N)c([N+](=O)[O-])cc1[N+](=O)[O-] (configuration not stated)	.	.	.	.	.	.	/	/
O=C(Oc1cccccc1=O)c1ccccc1	.	.	.	-6.9	.	.	.	.
CCOc1[nH]c(/N=C/c2ccco2)c(C#N)c1C#N	.	.	.	-5.1	.	.	53%	.
CC(=O)Nc1ccc(S(=O)(=O)NC2=C(N3CCN(Cc4ccccc4)CC3)C(=O)c3ccccc3C2=O)cc1	.	.	.	-6.2	.	.	41%	2.3
O=C1C=C(c2cnc3ccccc3c2)C[C@@H](c2ccc3c(c2)OCO3)C1	/	/	/	/	/	.	/	/
CCC1CCCCN1CCCNC(=O)c1cn(CC)c2ccc(S(=O)(=O)N(C)C3CCCCC3)cc2c1=O (configuration not stated)	.	.	.	-8.3	.	.	50%	2.8
NNC(=O)c1cc(S(=O)(=O)N2CCOCC2)c[nH]1	/	/	/	/	/	.	/	/
Cc1cc(Nc2ccc(Br)cc2)n2nc(C)nc2n1	.	.	.	.	.	.	/	/
Oc1c(Br)cc(Br)cc1C=Nc1ccc2c(c1)OCCO2	.	.	.	-5.3	.	.	.	.
COc1ccc2[nH]cc(CCNC(=O)COc3cc(C)cc4oc(=O)cc(C)c34)c2c1	.	.	.	.	.	.	/	/
CC(NC(=O)Cn1nc(-c2ccccc2)c2ccccc2c1=O)c1ccccc1 (configuration not stated)	.	.	.	-5.2	.	.	69%	.
NS(=O)(=O)c1cccc(C(=O)OCC(=O)NC2CCCc3ccccc32)c1 (configuration not stated)	/	/	/	/	/	.	/	/
O=C(CCl)N(c1ccc(Cl)cc1)c1c[nH]c2ccccc12	.	.	.	-5.9	.	.	56%	.
SMILES	CHT PAM	IMP-1 inh	ANO1 block	CHT inh	VIM-2 inhibitor	ANO1 activ	CHT block conf	HEK293 MPD ctr
CCC(C)(O)c1[nH]c2ccc(C(=O)OC)cc2c1C (configuration not stated)	.	.	.	.	.	.	/	/
CCc1cc(C(=O)NCC(c2ccco2)N2CCCCC2)sc1C (configuration not stated)	/	/	/	/	/	.	/	/
Cc1ccc(S(=O)(=O)NC(CC(C)C)C(=O)N2CCN(C/C=C/c3ccccc3)CC2)cc1 (configuration not stated)	/	/	/	/	/	.	/	/
Oc1c(Br)cc(Br)cc1C=Nc1ccc2c(c1)OCO2	.	.	.	-6.4	.	.	.	.
CCCCn1c(N)c(N(CC)C(=O)C2COc3ccccc3O2)c(=O)[nH]c1=O (configuration not stated)	/	/	/	/	/	.	/	/
O=C(Nc1ccccc1C(=O)NCCCn1ccnc1)c1ccccc1	.	.	.	-10.3	.	.	13.0%	.
COc1ccc(C(=O)NC(C)CCn2cccn2)cc1OC1CCN(C(C)C)CC1 (configuration not stated)	.	.	.	-9.8	.	.	13%	.
O=C(Nc1ccc(F)c(Cl)c1)c1cccnc1	.	.	.	-6.1	.	.	.	.
CCOc1ccccc1C(=O)NC(C(=O)OCC(=O)Nc1nnc(-c2ccccc2)o1)C(C)C (configuration not stated)	.	.	.	-5.7	.	.	.	.
N#CCCn1cc(/C=C2\NC(=S)N(c3ccccc3)C2=O)c(-c2ccc(F)cc2)n1	.	.	.	-6.8	.	.	60%	.
CC(C)Cc1nnc(NC(=O)C2=COCCO2)s1	/	/	/	/	/	.	/	/
CC(=O)c1cccc(CN2CCC(CO)(CCOc3ccccc3)CC2)c1	.	.	.	.	.	.	/	/
O=[N+]([O-])c1nn(-c2ccc3c(c2)OCCO3)n(O)c1=Nc1ccc(Cl)cc1	.	.	.	.	.	.	/	/
CC(NS(=O)(=O)OCC(Cl)(Cl)Cl)c1ccc(Br)cc1 (configuration not stated)	.	.	.	-5.2	.	.	67%	.
COc1cc(CNCCc2ccccc2)cc(Br)c1OCC(=O)Nc1ccccc1C	.	.	.	-8.4	.	.	43.5%	.
O=C(c1ccc(COc2ccccc2Cl)o1)N1CCN(Cc2ccc3c(c2)OCO3)CC1	.	.	.	.	.	.	/	/
COc1ccc2c(Cl)c(C(=O)NC3CCS(=O)(=O)C3)sc2c1 (configuration not stated)	.	.	.	.	.	.	/	/
C=CCN1C(c2cccc(C(F)(F)F)c2)=CS/C1=C(/C#N)c1nnc(N2CCOCC2)n1-c1ccccc1	.	.	.	-6	.	.	.	.
